ChEMBL document CHEMBL3085664, “Structure-activity relationship of imidazopyridinium analogues as antagonists of neuropeptide s receptor” (J Med Chem, 2013)

Key:
[1] = Chemical stability of the compound in HBBS buffer after 48 hrs; assay type: physicochemical
How it was run: (§1)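 Compound was held in Hank's balanced buffer solution or PBS for 48 hours and checked for decomposition to other species.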

Neuropeptide S receptor [2] = molecular target: T1, Neuropeptide S receptor (Homo sapiens, UniProt Q6W5P4); assay: Displacement of [125I]Tyr10-NPS from neuropeptide S receptor (unknown origin)
T1 sequence (Q6W5P4 whole entry): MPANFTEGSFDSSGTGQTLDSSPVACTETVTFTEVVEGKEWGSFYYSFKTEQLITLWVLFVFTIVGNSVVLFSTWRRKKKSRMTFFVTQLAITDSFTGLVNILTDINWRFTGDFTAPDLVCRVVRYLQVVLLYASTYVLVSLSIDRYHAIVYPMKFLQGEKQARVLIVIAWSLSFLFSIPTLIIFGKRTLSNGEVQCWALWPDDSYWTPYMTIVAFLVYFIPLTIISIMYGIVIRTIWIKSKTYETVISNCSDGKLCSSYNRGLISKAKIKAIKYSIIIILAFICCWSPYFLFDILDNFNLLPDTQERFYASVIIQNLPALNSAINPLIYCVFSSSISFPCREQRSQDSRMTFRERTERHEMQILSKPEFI
How it was run: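 Whole CHO cells stably expressing human NPSR at 90–95% confluency in 24-well plates. Cells were incubated with 0.15 nM [125I]Y10-NPS plus increasing compound or unlabeled NPS in DMEM/0.1% BSA, 20°C, 1.5 hr. Nonspecific binding was defined with 1 µM unlabeled human NPS. Cells were washed, lysed in 1 N NaOH and counted by liquid scintillation. IC50 from one experiment in duplicate.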

Neuropeptide S receptor [3] = molecular target: T1, Neuropeptide S receptor; assay: Antagonist activity at neuropeptide S receptor (unknown origin) expressed in CHO cells assessed as inhibition of NPS-induced calcium mobilization after 10 mins by fluorescence assay; assay type: functional, cell-based; details: read-out: IC50
How it was run: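 CHO-NPSR cells, 2000/well in 1536-well plates, incubated overnight, then loaded with no-wash calcium dye for 1 h at 37°C. Compound in DMSO was added for 10 min. Baseline fluorescence was recorded 6 s at 1 Hz, then EC80 NPS in stimulation buffer was added and recording continued 4 min at 1 Hz on a kinetic reader. IC50 is the mean with SD of two independent experiments in duplicate.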

Neuropeptide S receptor [4] = molecular target: T1, Neuropeptide S receptor; assay: Antagonist activity at neuropeptide S receptor (unknown origin) expressed in CHO cells assessed as inhibition of NPS-induced ERK activation after 20 mins by HTRF assay; assay type: cell-based
Neuropeptide S receptor [5] = molecular target: T1, Neuropeptide S receptor; assay: Antagonist activity at neuropeptide S receptor (unknown origin) expressed in CHO cells assessed as cAMP level after 30 mins by […] assay; assay type: functional, cell-based; details: read-out: IC50
How it was run: (§2)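 CHO cells stably expressing NPSR, 1800 cells/well in 1536-well format, seeded overnight at 37°C in medium without Geneticin. Stimulation buffer (PBS, 0.1% BSA, 0.05% Tween-20, 500µM Ro 20-1724, EC80 NPS) was added for 30 min at 37°C. cAMP was read by HTRF (d2-cAMP/cryptate anti-cAMP in lysis buffer, 30 min). IC50 is the mean with SD of two independent experiments, each run in duplicate.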

Neuropeptide S receptor [6] = molecular target: T1, Neuropeptide S receptor; assay: Antagonist activity at neuropeptide S receptor (unknown origin) assessed as intracellular calcium level by cell based assay; assay type: functional
How it was run: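 CHO cells stably expressing NPSR were seeded at 2000 cells/well and incubated overnight at 37 °C, 5% CO2. They were loaded with no-wash calcium dye for 1 h, then preincubated with compound in DMSO for 10 min. Stimulation used NPS at EC80 in PBS/0.1% BSA/0.05% Tween-20 with 500 µM Ro 20-1724. Kinetic fluorescence was read at 1 Hz: 6 s baseline, then 4 min. IC50 is the mean ± SD of two independent experiments, each in duplicate.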

Neuropeptide S receptor [7] = molecular target: T1, Neuropeptide S receptor; assay: Antagonist activity at neuropeptide S receptor (unknown origin) assessed as cAMP level by cell based assay; assay type: functional; how it was run: as §2
[8] = Chemical stability of the compound in phosphate-buffered saline after 48 hrs; assay type: physicochemical; details: buffer; how it was run: as §1

For `Cc1c(P(=S)(c2ccccc2)c2ccccc2)[n+]2ccccc2n1C.[I-]`, the Stability [1] was “Stable”, the IC50 (Neuropeptide S receptor [2]) was 84 nM and the IC50 (Neuropeptide S receptor [3]) was 51 nM. The IC50 (Neuropeptide S receptor [4]) was 30 nM, the IC50 (Neuropeptide S receptor [5]) was 1700 nM and the IC50 (Neuropeptide S receptor [6]) was 51 nM. For the same compound, the IC50 (Neuropeptide S receptor [7]) was 1700 nM and the Stability [8] was “Stable”.
